# Measured values of several laboratories.
# Each line is one published result; the experiments were not run side by side.
# Target: STE20-like serine/threonine-protein kinase (SLK, Homo sapiens, UniProt Q9H2G2)
SMILES,test,test system,conditions,measurement,value
Cn1c2c(c3ccccc31)C(C#N)C(C)(C)NC2=O (stereo not shown),"thermal stability, DSF",,10 µM,ΔTm,-0.1 °C
O=C(N1CCS(=O)(=O)CC1)N1C[C@H](c2ccc(OC(F)(F)F)cc2)C[C@H](c2nc(C3CC3)no2)C1,"cell-free assay, competition with immobilised ligand",,1 µM,remaining binding,100%
CCN1CCN(Cc2ccc(NC(=O)c3ccc(C)c(Oc4ccnc5[nH]ccc45)c3)cc2C(F)(F)F)CC1,"target engagement in cells, inhibitor, chemoproteomics",Huh-7,1 µM,inhibition,-70.4%
CC(C)(C)c1nc(-c2cccc(NS(=O)(=O)c3c(F)cccc3F)c2F)c(-c2ccnc(N)n2)s1,"enzyme activity, inhibitor, radiometric",,1 µM,remaining activity,90%
COc1cc(-c2cc(-c3ccc(N4CCNCC4)cc3)cnc2C)cc(OC)c1OC,"enzyme activity, inhibitor",,1 µM,inhibition,43%
CN(C)CC#Cc1ccc(OCCCc2sc(N3CCc4cccc(C(=O)Nc5nc6ccccc6s5)c4C3)nc2C(=O)O)c(F)c1,"cell-free assay, competition with immobilised ligand",,1 µM,remaining binding,100%
Nc1ncnc2occ(-c3ccc(NC(=O)Nc4cc(C(F)(F)F)ccc4F)cc3)c12,"cell-free assay, inhibitor",,20 µM,remaining signal,0.05%
Cc1ccc(Nc2nccc(N(C)c3ccc4c(C)n(C)nc4c3)n2)cc1S(N)(=O)=O,"enzyme activity, inhibitor",,0.5 µM,remaining activity,84.9%
CC(C)(O)[C@H]1CC[C@H](Nc2ccc3ncc(-c4cccc(C(F)(F)F)c4)n3n2)CC1,"enzyme activity, inhibitor",,1 µM,remaining activity,71.5%
CC/C(=N\NC(=O)NCc1cccc(O)c1)c1ccc(O)c(C)c1O,"enzyme activity, inhibitor",,0.1 µM,inhibition,4%
CO[C@@H](C)c1c(Nc2ccc([C@H](N(C)C(=O)C3CCS(=O)(=O)CC3)C(F)(F)F)cc2)cnc2cc(Cl)nn12,"cell-free assay, competition with immobilised ligand",,1 µM,remaining binding,81%
Cn1c2c(c3ccc(Cl)c(Cl)c31)C(C#N)C(C)(C)NC2=O (stereo not shown),"thermal stability, DSF",,10 µM,ΔTm,-0.1 °C
Cc1c[nH]c2nccc(Oc3c(F)cc(Nc4cc(Cl)nc(N)n4)cc3F)c12,"cell-free assay, competition with immobilised ligand",,0.1 µM,remaining binding,97%
O=C(Nc1cnn(-c2csc(C(=O)NC3COC3)c2)c1)Nc1c(F)cccc1Cl,"enzyme activity, inhibitor",,5 µM,remaining activity,95%
CN1CCC2(CC1)NC(=O)c1c(c3ccc(Cl)c(Cl)c3n1C)C2C#N (racemic),"thermal stability, DSF",,10 µM,ΔTm,-0.5 °C
N#CCCc1ccc2c(c1)-c1[nH]c3ccc([N+](=O)[O-])cc3c1CC(=O)N2,cell-free assay,,0.5 µM,remaining signal,87.2%
Cc1ccc(C(=O)Nc2ccc(CN3CCN(C)CC3)c(C(F)(F)F)c2)cc1C#Cc1cnc2cccnn12,"enzyme activity, inhibitor",,23.5 nM,remaining activity,7%
O=C1NC(c2ccccn2)Sc2ccccc21 (stereo not shown),"cell-free assay, competition with immobilised ligand",,1 µM,remaining binding,76%
CCN1CCC2(CC1)NC(=O)c1c(c3ccc(Cl)c(Cl)c3n1C)C2C#N (racemic),"thermal stability, DSF",,10 µM,ΔTm,0.1 °C
CNC(=O)Nc1ccc2c(c1)CC[C@@]21OC(=O)N(CC(=O)N(Cc2ccc(F)cc2)[C@@H](C)C(F)(F)F)C1=O,"cell-free assay, competition with immobilised ligand",,1 µM,remaining binding,82%
Cc1ccc(NC(=O)c2ccc(CN3CCN(C)CC3)cc2)cc1Nc1nc(-c2cccnc2)cs1,cell-free assay,,0.5 µM,remaining signal,92.4%
CCS(=O)(=O)c1cc2cc(C[C@](O)(CC(C)(C)c3ccc(F)cc3C(N)=O)C(F)(F)F)[nH]c2cn1,"cell-free assay, competition with immobilised ligand",,1 µM,remaining binding,100%
COc1cc(Nc2c(C#N)cnc3cc(OCCCN4CCN(C)CC4)c(OC)cc23)c(Cl)cc1Cl,cell-free assay,,0.5 µM,remaining signal,21.6%
Cn1c2c(c3ccc(Cl)c(Cl)c31)C(C#N)C1(CCNCC1)NC2=O (racemic),"thermal stability, DSF",,10 µM,ΔTm,-0.1 °C
Cc1c(C(=O)O)cc(-c2ccc(C3CCNCC3)cc2)c2ccc(-c3ccc(C(F)(F)F)cc3)cc12,"binding, competition with immobilised ligand",,1 µM,remaining binding,100%
